Calls of active or inactive are those of the source. No cut-off for these calls is given here.
Key:
[1] = target: Oligo-1,6-glucosidase IMA1 (Saccharomyces cerevisiae S288c) (UniProt P53051); assay: Inhibition of yeast isomaltase at 2 mM after 10 to 30 mins
[2] = target: Alpha-galactosidase (Coffea arabica) (UniProt Q42656); assay: Inhibition of green coffee bean alpha-galactosidase at 2 mM after 10 to 30 mins
[3] = Inhibition of Helix pomatia beta-mannosidase after 10 to 30 mins
[4] = Inhibition of almond beta-glucosidase at pH 7.3 after 10 to 30 mins; design: species or system Prunus dulcis
[5] = Inhibition of Penicillium decumbens naringinase after 10 to 30 mins
Uncharacterized protein [6] = target: T1, Uncharacterized protein (Sus scrofa, UniProt I3LIR5); assay: Inhibition of pig kidney trehalase after 10 to 30 mins
T1 sequence (I3LIR5 whole entry): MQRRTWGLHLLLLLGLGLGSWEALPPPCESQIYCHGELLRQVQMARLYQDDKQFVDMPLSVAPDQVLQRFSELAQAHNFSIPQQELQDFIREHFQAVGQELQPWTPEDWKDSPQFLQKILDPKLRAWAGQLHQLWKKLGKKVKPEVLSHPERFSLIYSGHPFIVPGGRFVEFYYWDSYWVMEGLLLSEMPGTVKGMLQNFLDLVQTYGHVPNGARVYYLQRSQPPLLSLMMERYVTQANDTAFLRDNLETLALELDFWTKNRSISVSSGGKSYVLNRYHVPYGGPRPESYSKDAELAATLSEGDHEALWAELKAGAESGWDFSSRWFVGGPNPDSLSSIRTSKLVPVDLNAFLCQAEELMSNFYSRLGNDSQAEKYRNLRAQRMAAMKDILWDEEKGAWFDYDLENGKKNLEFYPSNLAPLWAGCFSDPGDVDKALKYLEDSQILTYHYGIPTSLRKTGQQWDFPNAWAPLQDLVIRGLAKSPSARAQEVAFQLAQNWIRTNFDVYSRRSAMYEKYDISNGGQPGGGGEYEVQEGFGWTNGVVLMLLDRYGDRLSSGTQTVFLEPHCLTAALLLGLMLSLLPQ

[7] = Inhibition of Aspergillus niger amyloglucosidase after 10 to 30 mins
[8] = Inhibition of jack beans alpha-mannosidase after 10 to 30 mins; design: species or system Canavalia ensiformis
Alpha-glucosidase MAL12 [9] = target: T2, Alpha-glucosidase MAL12 (Saccharomyces cerevisiae S288c, UniProt P53341); assay: Inhibition of yeast alpha-glucosidase after 10 to 30 mins
Glucosylceramidase = target: T3, Glucosylceramidase (Bos taurus, UniProt Q2KHZ8); assay: Inhibition of bovine liver beta-glucosidase at 2 mM after 10 to 30 mins
T3 sequence (Q2KHZ8 whole entry): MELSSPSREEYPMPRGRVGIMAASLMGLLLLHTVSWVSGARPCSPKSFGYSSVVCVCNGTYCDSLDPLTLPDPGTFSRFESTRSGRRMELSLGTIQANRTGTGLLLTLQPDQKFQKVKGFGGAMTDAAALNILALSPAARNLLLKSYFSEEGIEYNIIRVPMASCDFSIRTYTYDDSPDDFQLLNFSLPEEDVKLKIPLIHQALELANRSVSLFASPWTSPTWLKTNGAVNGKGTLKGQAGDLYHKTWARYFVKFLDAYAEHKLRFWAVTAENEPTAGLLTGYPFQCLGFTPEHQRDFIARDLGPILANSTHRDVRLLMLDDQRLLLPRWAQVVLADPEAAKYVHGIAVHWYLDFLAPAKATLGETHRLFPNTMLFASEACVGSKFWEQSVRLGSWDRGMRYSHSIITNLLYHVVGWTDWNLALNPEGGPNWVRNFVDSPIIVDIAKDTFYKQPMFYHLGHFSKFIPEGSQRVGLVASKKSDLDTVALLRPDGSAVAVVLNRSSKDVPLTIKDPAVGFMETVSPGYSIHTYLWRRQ

[10] = Inhibition of jack beans alpha-mannosidase at 2 mM after 10 to 30 mins; design: species or system Canavalia ensiformis
Alpha-glucosidase MAL12 [11] = target: T2, Alpha-glucosidase MAL12; assay: Inhibition of yeast alpha-glucosidase at 2 mM after 10 to 30 mins
[12] = Inhibition of Aspergillus niger amyloglucosidase at 2 mM after 10 to 30 mins
[13] = Inhibition of Helix pomatia beta-mannosidase at 2 mM after 10 to 30 mins
[14] = Binding affinity to almond beta-glucosidase by FRET assay; design: species or system Prunus dulcis
Method in brief: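 Direct titration: almond β-glucosidase 1.25 µM in 0.05 M potassium phosphate pH 7.3, 37 °C. Inhibitor stock (50 µM, made in the enzyme solution) added portion-wise to ~6 µM. Excitation 280 nm. Tryptophan emission read at 339 nm and dansyl emission at 515 nm at 10–15 ratios. Kd from least-squares fit to a 1:1 model. Reverse titration (enzyme into 1.0 µM inhibitor, 515 nm) gave confirmation.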

Uncharacterized protein [15] = target: T1, Uncharacterized protein; assay: Inhibition of pig kidney trehalase at 2 mM after 10 to 30 mins

Alpha-galactosidase (Coffea arabica), sequence (Q42656 16-378 limits assumed): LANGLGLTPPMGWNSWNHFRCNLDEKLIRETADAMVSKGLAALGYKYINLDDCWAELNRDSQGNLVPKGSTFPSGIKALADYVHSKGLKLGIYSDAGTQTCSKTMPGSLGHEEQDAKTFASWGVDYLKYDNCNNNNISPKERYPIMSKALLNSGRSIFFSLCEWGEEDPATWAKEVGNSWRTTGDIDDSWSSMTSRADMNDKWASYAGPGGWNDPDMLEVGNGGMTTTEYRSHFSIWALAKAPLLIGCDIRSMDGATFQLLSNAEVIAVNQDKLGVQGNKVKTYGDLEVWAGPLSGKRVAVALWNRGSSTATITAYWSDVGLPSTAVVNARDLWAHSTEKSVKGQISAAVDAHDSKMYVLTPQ
Oligo-1,6-glucosidase IMA1 (Saccharomyces cerevisiae S288c), sequence (P53051 whole entry): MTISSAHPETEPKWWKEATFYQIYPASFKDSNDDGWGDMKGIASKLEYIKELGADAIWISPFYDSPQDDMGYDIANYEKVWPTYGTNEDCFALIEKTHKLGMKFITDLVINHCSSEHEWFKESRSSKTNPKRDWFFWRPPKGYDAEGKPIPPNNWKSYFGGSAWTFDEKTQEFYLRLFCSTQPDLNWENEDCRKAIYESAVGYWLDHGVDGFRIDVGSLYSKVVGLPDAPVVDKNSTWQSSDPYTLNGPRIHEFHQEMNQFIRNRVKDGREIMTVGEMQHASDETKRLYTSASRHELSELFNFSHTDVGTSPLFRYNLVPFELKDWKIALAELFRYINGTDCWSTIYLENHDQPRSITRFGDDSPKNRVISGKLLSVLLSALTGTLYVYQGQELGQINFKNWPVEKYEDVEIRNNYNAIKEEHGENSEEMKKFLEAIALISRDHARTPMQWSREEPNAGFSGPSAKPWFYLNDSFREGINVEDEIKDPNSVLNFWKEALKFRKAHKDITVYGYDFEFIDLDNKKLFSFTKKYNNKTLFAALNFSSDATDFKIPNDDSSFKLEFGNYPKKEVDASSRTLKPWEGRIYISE
T2 sequence (P53341 whole entry): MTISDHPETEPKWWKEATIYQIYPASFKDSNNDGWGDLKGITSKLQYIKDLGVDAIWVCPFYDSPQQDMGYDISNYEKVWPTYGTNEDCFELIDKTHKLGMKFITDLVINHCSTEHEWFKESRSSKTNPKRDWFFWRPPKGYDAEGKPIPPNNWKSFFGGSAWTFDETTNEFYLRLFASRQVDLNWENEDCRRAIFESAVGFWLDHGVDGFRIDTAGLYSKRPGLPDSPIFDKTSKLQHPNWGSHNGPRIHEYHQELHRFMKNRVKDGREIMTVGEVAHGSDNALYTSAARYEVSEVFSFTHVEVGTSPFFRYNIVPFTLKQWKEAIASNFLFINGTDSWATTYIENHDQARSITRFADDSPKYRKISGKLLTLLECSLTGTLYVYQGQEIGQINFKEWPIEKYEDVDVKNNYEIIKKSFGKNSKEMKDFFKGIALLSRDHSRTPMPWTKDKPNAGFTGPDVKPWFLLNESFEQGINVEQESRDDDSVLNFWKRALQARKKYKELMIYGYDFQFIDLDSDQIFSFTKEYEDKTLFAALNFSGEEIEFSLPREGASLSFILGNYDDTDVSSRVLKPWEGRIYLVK

Row | Structure (SMILES) | inhibition [1] | inhibition [2] | Ki ([3]; read-out: Ki) | Ki [4] | Ki [5] | Ki (Uncharacterized protein [6]) | Ki [7] | Ki [8] | Ki (Alpha-glucosidase MAL12 [9]) | Ki (Glucosylceramidase) | Ki [10] | Ki (Alpha-glucosidase MAL12 [11]) | Ki [12] | Ki [13] | Kd [14] | Ki (Uncharacterized protein [15]) | Ki [3]
1 | CCN(CC)c1ccc2cc(C(=O)NCCCC/N=C3\SC[C@@H]4[C@@H](O)[C@H](O)[C@@H](O)[C@@H](O)N34)c(=O)oc2c1 | inactive | inactive | 11 µM | 0.45 µM | 0.072 µM | 28.2 µM | 167 µM | 199 µM | 313 µM | – | – | – | – | – | – | – | –
2 | Cl.NCCCC/N=C1\SC[C@@H]2[C@@H](O)[C@H](O)[C@@H](O)[C@@H](O)N12 | inactive | inactive | – | 12.8 µM | 1.8 µM | 116 µM | – | – | – | Not Active | Not Active | Not Active | Not Active | Not Active | – | – | –
3 | CN(C)c1cccc2c(S(=O)(=O)NCCCC/N=C3\SC[C@@H]4[C@@H](O)[C@H](O)[C@@H](O)[C@@H](O)N34)cccc12 | inactive | inactive | 387 µM | 0.36 µM | 0.21 µM | 293 µM | – | – | 246 µM | – | Not Active | – | Not Active | – | 0.2 µM | – | –
4 | CN(C)c1ccc(-c2cnc(-c3ccc(S(=O)(=O)NCCCC/N=C4\SC[C@@H]5[C@@H](O)[C@H](O)[C@@H](O)[C@@H](O)N45)cc3)o2)cc1 | inactive | inactive | 522 µM | 0.55 µM | 1.2 µM | – | – | 235 µM | 714 µM | – | – | – | Not Active | – | – | Not Active | –
5 | CCCCCCCC/N=C1\SC[C@@H]2[C@@H](O)[C@H](O)[C@@H](O)[C@@H](O)N12 | inactive | inactive | – | 0.76 µM | 0.23 µM | 13.4 µM | – | – | – | – | Not Active | Not Active | – | – | – | – | Not Active
